Experimental data reported in ChEMBL document CHEMBL4359895, “Discovery and biological evaluation of darolutamide derivatives as inhibitors and down-regulators of wild-type AR and the mutants” (Eur J Med Chem, 2019).
Changes are numbered by the printed parent chain. Values after ≈ are worked out from the molar mass of the structure shown. Active and inactive are the calls of the source. No cut-off for these calls is given here.

Experiments:
LNCaP [1] = assay: Antiproliferative activity against human LNCAP expressing AR assessed as reduction in cell viability incubated for 6 days by CCK-8 assay; assay type: functional, cell-based; details: 144 h
Procedure, shortened: (§1)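 Cell proliferation assay run on LNCaP/AR, VCaP, 22Rv1, PC-3 and L-02 cells, with PC-3 and L-02 serving as AR-independent toxicity controls. IC50 fitted in GraphPad Prism 5 as the mean of at least two experiments, each in duplicate. Deviations under 35%.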

L02 = assay: Cytotoxicity against human L02 assessed as reduction in cell viability incubated for 6 days by CCK-8 assay; assay type: cell-based; details: L02, 144 h; procedure, shortened: as §1
[2] = molecular target: Bromodomain-containing protein 4 (Homo sapiens) (UniProt O60885); assay: Inhibition of BRD4 (unknown origin) by alpha-screen assay
[3] = Solubility of compound in PBS incubated for 24 hrs by HPLC analysis; assay type: physicochemical
Procedure, shortened: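 Solubility determined in PBS at 25 ℃ by the saturation shake-flask method. Quantified against calibration curves.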

[4] = molecular target: T1, Androgen receptor (Homo sapiens) (UniProt P10275); assay: Inhibition of AR (unknown origin) transfected in human PC3 cells assessed as receptor transactivation at 0.1 to 30 uM incubated for 24 hrs by dual luciferase reporter gene assay; assay type: cell-based
T1 sequence (whole entry): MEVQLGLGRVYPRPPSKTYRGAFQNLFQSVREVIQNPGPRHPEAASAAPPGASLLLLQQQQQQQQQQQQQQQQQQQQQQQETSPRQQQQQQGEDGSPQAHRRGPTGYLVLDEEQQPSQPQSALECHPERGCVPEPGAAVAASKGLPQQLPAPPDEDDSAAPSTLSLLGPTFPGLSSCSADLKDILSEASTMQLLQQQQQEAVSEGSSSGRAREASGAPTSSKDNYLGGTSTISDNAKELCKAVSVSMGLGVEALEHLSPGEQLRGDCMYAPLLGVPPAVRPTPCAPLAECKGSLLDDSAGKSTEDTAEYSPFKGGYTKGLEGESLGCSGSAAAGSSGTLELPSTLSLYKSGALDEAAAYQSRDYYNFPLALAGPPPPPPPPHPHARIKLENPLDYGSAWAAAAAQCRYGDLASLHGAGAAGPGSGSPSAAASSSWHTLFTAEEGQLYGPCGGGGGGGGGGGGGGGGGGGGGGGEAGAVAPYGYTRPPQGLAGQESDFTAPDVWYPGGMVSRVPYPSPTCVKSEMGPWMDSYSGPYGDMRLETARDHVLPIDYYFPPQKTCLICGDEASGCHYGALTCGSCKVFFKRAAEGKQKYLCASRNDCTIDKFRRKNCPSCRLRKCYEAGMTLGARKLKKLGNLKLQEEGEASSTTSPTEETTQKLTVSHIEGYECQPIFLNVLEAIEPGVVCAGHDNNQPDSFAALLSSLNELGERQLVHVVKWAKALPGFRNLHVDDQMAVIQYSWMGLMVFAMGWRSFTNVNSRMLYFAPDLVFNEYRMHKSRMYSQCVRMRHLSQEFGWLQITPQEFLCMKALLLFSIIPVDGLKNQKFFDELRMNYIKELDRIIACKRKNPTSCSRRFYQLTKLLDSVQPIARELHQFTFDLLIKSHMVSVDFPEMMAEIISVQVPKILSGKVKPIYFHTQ

PC-3 = assay: Cytotoxicity against human PC3 assessed as reduction in cell viability incubated for 6 days by CCK-8 assay; assay type: cell-based; details: PC-3, 144 h; procedure, shortened: as §1
LNCaP [5] = assay: Inhibition of AR protein expression in human LNCAP cells at 20 uM incubated for 24 hrs by Western blot analysis; assay type: functional, cell-based
Procedure, shortened: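 LNCaP cells treated with 20 µM compound or DMSO for 24 h. AR-full protein detected by western blot with tubulin as loading control, then quantified by ImageJ grayscale analysis.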

CWR22R = assay: Antiproliferative activity against human 22Rv1 expressing AR assessed as reduction in cell viability incubated for 6 days by CCK-8 assay; assay type: functional, cell-based; details: 22Rv1, 144 h; procedure, shortened: as §1
VCaP [6] = assay: Inhibition of AR splice variant 7 mutant expression in human VCaP cells at 10 to 30 uM incubated for 24 hrs by Western blot analysis analysis; assay type: functional, cell-based
Procedure, shortened: (§2)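 LNCaP, VCaP and 22Rv1 cells grown in medium with 10% (v/v) FBS. Treated with compounds or DMSO for 24 h. AR-full and AR splice-variant protein then assessed by western blot.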

VCaP [7] = assay: Inhibition of AR protein expression in human VCaP cells at 10 to 30 uM incubated for 24 hrs by Western blot analysis; assay type: functional, cell-based; procedure, shortened: as §2
[8] = molecular target: T1, Androgen receptor (Homo sapiens); assay: Inhibition of AR in human HEK293 cells assessed as decrease in receptor transactivation at 10 uM incubated for 24 hrs by dual luciferase reporter gene assay; assay type: cell-based
Procedure, shortened: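 HEK 293 cells transiently co-transfected with wt-AR expression vector and an androgen-responsive luciferase reporter construct. Cells given 2 nM testosterone plus 10 µM test compound (final concentrations). Read-out by luciferase, mean ± SD, n = 3.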

[9] = tested on: T2, Androgen receptor (Homo sapiens), P10275 [F877L]; assay: Inhibition of AR F876L mutant (unknown origin) transfected in human PC3 cells assessed as receptor transactivation at 0.1 to 30 uM incubated for 24 hrs by dual luciferase reporter gene assay; assay type: cell-based
T2 sequence (whole entry): T1 sequence (whole entry) with F877L

Row | Structure (SMILES) | IC50 (LNCaP [1]) | IC50 (L02) | inhibition [2] | solubility at 24 h [3] | inhibition [4] | IC50 (PC-3) | inhibition (LNCaP [5]) | IC50 (CWR22R) | inhibition (VCaP [6]) | inhibition (VCaP [7]) | inhibition [8] | inhibition [9]
1 | C[C@@H](Cn1ccc(-c2ccc(C#N)c(Cl)c2)n1)Nc1cccc2ncccc12 | 1.08 µM | 16.6 µM | inactive | < 2.52 µM | Active | 7.96 µM | Active | 3.92 µM | Active | Active | Active | Active
2 | C[C@@H](Cn1ccc(-c2ccc(C#N)c(Cl)c2)n1)Nc1ncnc2nc[nH]c12 | 0.96 µM | 27.9 µM | inactive | 24.5 µM (≈ 9.27 µg/mL) | Active | 14.1 µM | Active | 4.24 µM | Active | Active | Active | Active
